Assay outcomes deposited in PubChem by several laboratories.
The list is not random: actives were taken first. Their share in the collection is about 5.5%.
STAT3 inh – IL-6 driven STAT3 reporter inhibitors, primary screen, U3A cells, luciferase, luminescence, MLSCN library | inhibition, % at 5.5 µM | IL-6 STAT3-luciferase reporter; host cell line lacks STAT1 | 190,000 compounds, 0.89% hits | AID 862, 2007;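 active = inhibition above the mean inhibition across all screened compounds plus 3 SD, cut at about 44% in these data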;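 note: 0% = DMSO only wells and 100% = 100 µM nifuroxazide control wells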
HSV augment – enhancers of HSV replication in host cells, fold increase, host cell viability; HSV replication augmentation in cells; maximum fold increase; 220,000 compounds, 0.005% hits; AID 1956, 2009; in the data active = maximum fold increase above about 1.5; tested in PC3 cells
STAT1 activator – STAT1 signaling activators, primary screen, cell-based, HTS, luciferase reporter; NIH 3T3 STAT1-luciferase reporter, IFN-gamma, luminescence; 100% = IFN-gamma alone, no compound; activation (% of control), % at 5.5 µM; 200,000 compounds, 2.6% hits; AID 932, 2007;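 active = activation above the screen-wide mean activation plus 3 SD, cut at about 130% in these data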;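 note: raw ratio to IFN-gamma control signal so 100% means no change and 0% no light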
Cl transport mod – KCC2 cotransporter modulators, thallium flux, primary screen, cell-based, HEK293 KCC2, FluoZin-2 fluorescence, MLSMR; Solute carrier family 12 member 5 (Homo sapiens), Q9H2X9; AID 1456, 2008; 190,000 compounds, 2.2% hits; B-score of Tl+ flux slope (higher = more flux/activation; lower = inhibition) at 10 µM; KCC2 cells, thallium flux FluoZin-2 fluorescence;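 active = thallium flux slope and its plate-corrected score both differing from the plate sample mean at a set confidence after two filtering rounds, in either direction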;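 note: slope of fluorescence scaled to starting intensity during 10 to 20 s after thallium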
STAT3 activator – IL-6 driven STAT3 reporter potentiators, primary screen, U3A cells, luciferase, luminescence, MLSCN library. activation (% of control), % at 5.6 µM. IL-6 STAT3-luciferase reporter; 100% = signal with IL-6 EC80 alone. 190,000 compounds, 0.91% hits;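 active = activation above the screen-wide mean of compound activation plus 3 SD, cut at about 130% in these data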;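 note: 0% = background luminescence of wells with medium and substrate only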
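Material: human STAT1-deficient U3A cells with stable STAT3-luciferase reporter / Probe or stimulus: IL-6 stimulus at 33 ng/mL final / Schedule: 1 h compound pre-exposure, 6 h IL-6 stimulation, 37 °C / Technique: luminescence / Read-out basis: percent of IL-6-only median luminescence / Control set: IL-6-only high control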
STAT1 blocker – STAT1 signaling inhibitors, primary screen, cell-based, HTS, luciferase reporter. 200,000 compounds, 0.35% hits. AID 920, 2007. NIH 3T3 STAT1-luciferase reporter, IFN-gamma, luminescence. inhibition, % at 5.5 µM;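 active = inhibition above a set limit, the mean inhibition across all tested compounds plus 3 SD, cut at about 34% in these data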;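 note: 0% = IFN-gamma with DMSO and 100% = IFN-gamma with 300 µM nifuroxazide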
Active calls of the source: *; i = inactive; ? = inconclusive; nt = not tested or not shown.

SMILES | STAT3 inh | HSV augment | STAT1 activator | Cl transport mod | STAT3 activator | STAT1 blocker
N/C(=N\OCc1ccc([N+](=O)[O-])cc1)c1ccccn1 | 110.3* | i | 15.8 | 0.00404 | 12.0 | 90.0*
O=C(NC(=S)Nc1ccc(Cc2ccncc2)cc1)c1ccccc1F | 26.7 | i | 102.5 | 0.828 | 80.8 | -3.0
O=C(COc1ccccc1)Nc1ccccc1Cl | 14.5 | i | 132.2* | 0.321 | 96.0 | -37.3
Cc1c(Cc2ccccc2)c(=O)oc2cc(O)cc(O)c12 | 8.2 | i | 100.2 | -1.07 | 99.0 | -2.3
O=C(Nc1cccc(Cl)c1)c1cc(N=Nc2ccc([N+](=O)[O-])cc2Cl)ccc1O | nt | i | nt | 11* | nt | nt
CCOc1ccccc1/C=N/OCC(=O)NCc1ccc(F)cc1 | 3.7 | i | 96.5 | -0.679 | 102.7 | 2.3
CN1CCN(c2cnn(-c3ccccc3)c(=O)c2Br)CC1 | 0.6 | i | 110.3 | 0.287 | 103.5 | -14.8
Cc1ccc(-c2cc(C(F)(F)F)c(C#N)c(SCC(=O)O)n2)cc1 | -38.8 | i | 98.0 | -1.08 | 135.2* | 0.2
COc1cc2c(cc1NC(=O)C1CCCO1)oc1ccccc12 (stereo unspecified) | -76.5 | i | 147.0* | -0.356 | 166.3* | -51.0
O=C(CCSc1ccccc1)N1CCN(c2ccccc2)CC1 | -10.3 | i | 131.4* | -1 | 111.0 | -32.8
Cc1cc(C)nc(Nc2nc3ccccc3s2)n1 | -61.1 | i | 129.1* | 0.255 | 155.8* | -35.8
Cc1cc(N/C=C/C(=O)c2cccs2)ccc1F | -14.4 | i | 121.6 | 0.696 | 119.2 | -25.6
C#CCNc1c2c(nc3ncnn13)CC(C)CC2 (stereo unspecified) | nt | i | nt | -1.33 | nt | nt
COc1cc2c(cc1NC(=O)C(c1ccccc1)c1ccccc1)CCCC2 | -5.3 | i | 106.1 | nt | 105.4 | -6.1
O=C(CSc1nc(-c2ccc(F)cc2)cs1)N1CCOCC1 | 21.0 | i | 128.9* | -1.39 | 85.4 | -30.0
O=C(N/N=C/c1c[nH]c2ccccc12)c1ccn(Cc2ccc(Cl)cc2Cl)n1 | -33.2 | nt | 94.8 | 0.413 | 135.5* | 5.8
C=CCn1c(=S)[nH]c2scc(-c3cccs3)c2c1=O | 15.2 | i | 95.6 | 88.8* | 96.4 | 4.1
CCCN(CCC)C(=S)NC(=O)c1ccc(Cl)cc1Cl | 13.0 | i | 102.1 | 41.9* | 92.4 | -2.3
CN(C)c1ccc(N/C=C/C(=O)c2ccccc2)cc1 | 84.1* | i | 58.6 | -0.553 | 33.1 | 44.8*
O=C1c2cccc3c(N4CCCCC4)ccc(c23)C(=O)N1CCO | 12.4 | ? | 131.3* | -1.66 | 94.9 | -34.7
Cc1ccc(-c2ccccc2[C@@H]2C[C@H]3CN(C)C(=O)[C@]34CCCN24)o1 | -2.1 | i | 100.3 | 1.38 | 105.9 | -1.9
O=c1c2c(-c3cccs3)csc2ncn1-c1ccc(Br)cc1 | -0.1 | i | 97.8 | -0.857 | 103.6 | 2.5
c1ccc(CSc2nc3ccccc3[nH]2)cc1 | nt | i | nt | -0.194 | nt | nt
O=C(NC1CCCCC1)c1cc(-c2ccco2)on1 | 11.5 | nt | 129.9* | nt | 94.6 | -33.0
Cc1ccsc1/C=C1\CCC(C2CCCC2)C1=O (stereo unspecified) | 23.5 | i | 139.9* | 0.117 | 81.9 | -45.1
SMILES | STAT3 inh | HSV augment | STAT1 activator | Cl transport mod | STAT3 activator | STAT1 blocker
CC(=O)NCCC(=O)N1CCCC(C(=O)c2ccc3c4c(cccc24)CC3)C1 (stereo unspecified) | 10.5 | i | 89.5 | 0.272 | 95.5 | 9.9
Nc1cccc2c1C(=O)N(C(=O)/C=C/c1ccc(F)cc1)C2=O | 9.3 | i | 83.1 | 0.0712 | 94.2 | 17.5
Cc1cc(NC(=O)CSc2nc3ccccc3c(=O)n2C(C)c2ccccc2)no1 (stereo unspecified) | -33.3 | i | 89.1 | 0.423 | 134.5* | 11.9
O=C(NCc1ccccc1)c1c[nH]c2ccc(S(=O)(=O)Nc3ccc4c(c3)OCCO4)cc2c1=O | 0.4 | i | 96.3 | nt | 103.4 | 4.0
Cc1ccc2nc(-c3ccc(NC(=O)Cc4cccs4)cc3)[nH]c2c1 | 21.0 | i | 145.3* | 0.216 | 86.9 | -50.2
CCN(CC)S(=O)(=O)c1ccc(NC(=O)C(OC)c2ccccc2)cc1 (stereo unspecified) | 0.3 | i | 98.8 | -0.702 | 99.4 | 1.3
CSc1ncccc1C(=O)OCC(=O)Nc1cc(C(F)(F)F)ccc1N1CCOCC1 | 6.0 | i | 89.7 | 0.0809 | 99.4 | 11.3
COc1c(C)cccc1C(=O)Nc1ccc(N2CCN(S(C)(=O)=O)CC2)cc1 | 5.9 | i | 145.1* | 0.108 | 97.3 | -49.3
COc1ccc(CCNC(=O)c2sc3cc(C)ccc3c2Cl)cc1 | 13.6 | i | 96.0 | 0.888 | 93.8 | 4.4
Nc1ccc2nc(NC(=O)C3CCCCC3)sc2c1 | 4.3 | i | 145.6* | 1.13 | 101.2 | -49.1
CCc1cc2c(Sc3nc4ccccc4s3)ncnc2s1 | -79.8 | i | 142.4* | 0.706 | 177.7* | -46.3
C(=C\c1nc2ccccc2[nH]1)/c1ccccc1 | 81.9* | i | 61.3 | 0.0215 | 36.7 | 43.0*
CCCCCOCC1CC(C/C(C)=N/Nc2nc(-c3ccccc3)cs2)C(=O)O1 (stereo unspecified) | -5.9 | i | 99.2 | nt | 107.0 | 0.9
O=C(NCc1ccccc1)c1cccc(COc2cc(Cl)ccc2Cl)c1 | -11.8 | i | 135.2* | -0.0836 | 108.6 | -38.5
O=C(NCC1CCCO1)c1sc2ccccc2c1Cl (stereo unspecified) | 11.7 | i | 132.4* | -1.13 | 89.8 | -36.3
CCc1ccc(NC(=O)c2cc(-c3ccc(F)cc3)on2)cc1 | 21.1 | i | 109.8 | 0.491 | 88.1 | -12.9
CCCn1c(SCc2nc3ccccc3s2)n[nH]c1=O | -18.4 | i | 134.0* | -0.0123 | 124.4 | -35.9
COc1ccc(N(C)S(=O)(=O)c2cccc(C(=O)OCC(=O)Nc3sc4c(c3C#N)CCCCC4)c2)cc1 | 5.3 | i | 87.3 | 0.0823 | 93.6 | 14.3
Cc1ccccc1CSc1nc(C(C)(C)C)cc(=O)[nH]1 | 9.4 | i | 98.9 | -0.246 | 99.8 | 1.4
Cc1ccccc1NC(=S)NNC(=O)c1csc2c1CCC(C)C2 (stereo unspecified) | 30.2 | i | 92.6 | 94.3* | 78.4 | 8.1
Cc1cccc(C(=O)NC(=S)Nc2ccccc2C(=O)O)c1 | 3.6 | i | 100.3 | -0.0869 | 107.6 | -1.3
Cc1ccc(NC(=O)c2ccccc2OCc2ccc([N+](=O)[O-])cc2)nc1 | 6.8 | i | 112.4 | 0.456 | 99.3 | -13.0
CSc1ncccc1C(=O)OCc1cccc([N+](=O)[O-])c1 | 15.0 | i | 96.7 | nt | 91.6 | 2.2
COCCNC(=O)c1cc2nc(-c3ccc(F)cc3)cc(C(F)(F)F)n2n1 | 25.5 | i | 102.3 | nt | 82.3 | -2.5
O=[N+]([O-])c1cccn2cc(-c3ccc(Br)cc3)nc12 | -9.2 | i | 140.0* | nt | 112.8 | -46.7
